Measurements as given in ChEMBL document CHEMBL4038330, “Discovery of Potent Orally Active Protease-Activated Receptor 1 (PAR1) Antagonists Based on Andrographolide” (J Med Chem, 2017).

Tests used:
[1] = MRT (0 to infinity) in Wistar rat at 5 mg/kg, po measured up to 24 hrs post dose by HPLC-MS/MS analysis; format: ADME, organism-based; conditions: in vivo
Method in brief: (§1)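 Male Wistar rats, n = 6 per group, given 1 mg/kg intravenously or 5 mg/kg intragastrically. Blood concentrations followed over 24 h. Non-compartmental analysis; values as median ± SD. Bioavailability from oral versus intravenous exposure.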

[2] = MRT (0 to infinity) in Wistar rat at 1 mg/kg, iv administered as bolus dose measured up to 24 hrs post dose by HPLC-MS/MS analysis; format: ADME, organism-based; conditions: in vivo; method in brief: as §1
Plasma [3] = experiment: Drug metabolism in Wistar rat plasma assessed as [M2+O] metabolite formation at 5 mg/kg, po administered as single dose measured at 3 hrs post dose by LC-HRMS analysis; format: ADME, organism-based; conditions: in vivo
Method in brief: (§2)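 Rats dosed orally at 10 mg/kg or 5 mg/kg. Plasma taken at 3.0 h after dosing. Parent and metabolites detected by extracted ion chromatograms.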

Rattus norvegicus [4] = experiment: VRT (0 to infinity) in Wistar rat at 1 mg/kg, iv administered as bolus dose measured up to 24 hrs post dose by HPLC-MS/MS analysis; format: ADME, organism-based; conditions: in vivo
Rattus norvegicus [5] = experiment: Toxicity in Wistar rat assessed as behavioral abnormalities at 1 mg/kg, iv measured up to 24 hrs post dose; format: organism-based; conditions: in vivo
Method in brief: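 Male Wistar rats given 1 mg/kg iv or 5 mg/kg intragastrically. Behaviour observed for abnormalities over the 24 h sampling period.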

Rattus norvegicus [6] = experiment: AUMC (0 to infinity) in Wistar rat at 1 mg/kg, iv administered as bolus dose measured up to 24 hrs post dose by HPLC-MS/MS analysis; format: ADME, organism-based; conditions: in vivo; method in brief: as §1
[7] = target: T1, Proteinase-activated receptor 1 (Homo sapiens, UniProt P25116); experiment: Antagonist activity at human PAR1 expressed in HEK293 cells co-expressing Galpha15 assessed as inhibition of haTRAP-induced calcium mobilization preincubated for 15 mins followed by haTRAP addition by calcium-4 dye based FLIPR assay; format: functional, cell-based
T1 sequence (P25116 whole entry): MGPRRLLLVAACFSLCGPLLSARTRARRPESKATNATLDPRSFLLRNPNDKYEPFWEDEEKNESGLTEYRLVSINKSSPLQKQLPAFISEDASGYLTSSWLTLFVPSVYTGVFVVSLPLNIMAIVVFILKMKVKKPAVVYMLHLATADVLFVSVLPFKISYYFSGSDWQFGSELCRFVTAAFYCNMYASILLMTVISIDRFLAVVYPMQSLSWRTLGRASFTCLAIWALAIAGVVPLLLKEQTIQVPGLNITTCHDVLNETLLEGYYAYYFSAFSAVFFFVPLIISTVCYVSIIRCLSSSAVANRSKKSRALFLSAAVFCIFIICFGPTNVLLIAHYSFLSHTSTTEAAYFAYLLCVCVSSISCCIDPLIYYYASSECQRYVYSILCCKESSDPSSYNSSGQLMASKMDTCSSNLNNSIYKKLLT

Platelet [8] = experiment: Effect on ADP-stimulated platelet aggregation in human platelet-rich plasma up to 10 uM preincubated for 20 mins followed by ADP stimulation measured after 5 mins by aggregometric analysis; format: ADME, cell-based
Method in brief: (§3)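 Human platelet-rich plasma stimulated with TRAP 15 µM, ADP 10 µM or collagen 5 µg/mL. ADP and collagen tests went up to 10 µM compound. Three separate experiments per agonist. Mean IC50 taken from IC50s of the independent experiments; values given as median ± SD.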

[9] = Tmax in Wistar rat at 5 mg/kg, po measured up to 24 hrs post dose by HPLC-MS/MS analysis; format: ADME, organism-based; conditions: in vivo; method in brief: as §1
Rattus norvegicus [10] = experiment: VRT (0 to infinity) in Wistar rat at 5 mg/kg, po measured up to 24 hrs post dose by HPLC-MS/MS analysis; format: ADME, organism-based; conditions: in vivo
[11] = AUC (0 to infinity) in Wistar rat at 5 mg/kg, po measured up to 24 hrs post dose by HPLC-MS/MS analysis; format: ADME, organism-based; design: dose 5 mg/kg, time infinity, route oral; conditions: in vivo
Method in brief: (§4)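 Male Wistar rats, n = 6 per group, dosed intragastrically at 5 mg/kg or intravenously at 1 mg/kg. Blood concentrations followed over 24 h. Parameters from non-compartmental analysis, reported as median ± SD.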

[12] = Tmax in Wistar rat at 1 mg/kg, iv administered as bolus dose measured up to 24 hrs post dose by HPLC-MS/MS analysis; format: ADME, organism-based; conditions: in vivo; method in brief: as §1
[13] = test system: collagen-stimulated platelet aggregation; experiment: Toxicity in guinea pig assessed as inhibition of collagen-stimulated platelet aggregation at 10 mg/kg, po pretreated for 2 hrs followed by collagen stimulation measured after 5 mins; format: organism-based, Cavia porcellus; conditions: in vivo
[14] = test system: ADP-stimulated platelet aggregation; experiment: Toxicity in guinea pig assessed as inhibition of ADP-stimulated platelet aggregation at 10 mg/kg, po pretreated for 2 hrs followed by ADP stimulation measured after 5 mins; format: organism-based, Cavia porcellus; conditions: in vivo
Cavia porcellus [15] = experiment: In vivo antagonist activity at PAR1 in guinea pig assessed as inhibition of thrombin-stimulated platelet aggregation at 30 mg/kg, po pretreated for 2 hrs followed by thrombin stimulation measured after 5 mins; format: functional
Cavia porcellus [16] = experiment: In vivo antagonist activity at PAR1 in guinea pig assessed as inhibition of TRAP-stimulated platelet aggregation at 30 mg/kg, po pretreated for 2 hrs followed by TRAP stimulation measured after 5 mins; format: functional
Rattus norvegicus [17] = experiment: Toxicity in Wistar rat assessed as body weight at 5 mg/kg, po measured up to 24 hrs post dose; format: organism-based; conditions: in vivo
[18] = Apparent clearance in Wistar rat at 1 mg/kg, iv administered as bolus dose measured up to 24 hrs post dose by HPLC-MS/MS analysis; format: ADME, organism-based; conditions: in vivo, read-out: CL(app) (converted); method in brief: as §1
Plasma [19] = experiment: Stability in Wistar rat assessed as parent compound level in plasma at 5 mg/kg, po administered as single dose measured at 3 hrs post dose by LC-HRMS analysis; format: ADME, organism-based; conditions: in vivo; method in brief: as §2
[20] = Oral bioavailability in Wistar rat at 5 mg/kg measured up to 24 hrs post dose by HPLC-MS/MS analysis; format: ADME, organism-based; conditions: in vivo; method in brief: as §1
Rattus norvegicus [21] = experiment: Toxicity in Wistar rat assessed as body weight at 1 mg/kg, iv administered as bolus dose measured up to 24 hrs post dose; format: organism-based; conditions: in vivo; method in brief: as §1
[22] = test system: ADP-stimulated platelet aggregation; experiment: Toxicity in guinea pig assessed as inhibition of ADP-stimulated platelet aggregation at 30 mg/kg, po pretreated for 2 hrs followed by ADP stimulation measured after 5 mins; format: organism-based, Cavia porcellus; conditions: in vivo
Rattus norvegicus [23] = experiment: Apparent volume of distribution in Wistar rat at 5 mg/kg, po measured up to 24 hrs post dose by HPLC-MS/MS analysis; format: ADME, organism-based; conditions: in vivo; method in brief: as §1
Plasma [24] = experiment: Drug metabolism in Wistar rat plasma assessed as [M2+O-2H] metabolite formation at 5 mg/kg, po administered as single dose measured at 3 hrs post dose by LC-HRMS analysis; format: ADME, organism-based; conditions: in vivo; method in brief: as §2
Platelet [25] = experiment: Effect on collagen-stimulated platelet aggregation in human platelet-rich plasma up to 10 uM preincubated for 20 mins followed by collagen stimulation measured after 5 mins by aggregometric analysis; format: ADME, cell-based; method in brief: as §3
Rattus norvegicus [26] = experiment: AUMC (0 to infinity) in Wistar rat at 5 mg/kg, po measured up to 24 hrs post dose by HPLC-MS/MS analysis; format: ADME, organism-based; conditions: in vivo; method in brief: as §1
[27] = AUC (0 to infinity) in Wistar rat at 1 mg/kg, iv administered as bolus dose measured up to 24 hrs post dose by HPLC-MS/MS analysis; format: ADME, organism-based; design: dose 1 mg/kg, time infinity, route intravenous; conditions: in vivo; method in brief: as §4

MRT inf [1]: 5.6 h | MRT inf [2]: 2 h | Drug metabolism (Plasma [3]): Metabolite_Detected | VRT (Rattus norvegicus [4]): 7.6 ha2 | AUMC (Rattus norvegicus [6]): 1135 ng·h/mL | IC50 [7]: 1100 nM | Tmax [9]: 2.5 h | VRT (Rattus norvegicus [10]): 25 ha2 | AUC(0-inf) [11]: 1450 ng·h/mL | Tmax [12]: 1.2 min | clearance [18]: 31.7 mL/min/kg | Stability (Plasma [19]): Stable | bioavailability [20]: 52.5% | Vd(app) (Rattus norvegicus [23]): 20 L/kg | Drug metabolism (Plasma [24]): Metabolite_Detected | AUMC (Rattus norvegicus [26]): 8382 ng·h/mL | AUC(0-inf) [27]: 552 ng·h/mL
Compound: CC1CC[C@@H]2C(C)(C)[C@H](O)CC[C@@]2(C)[C@@H]1/C=C/c1ccc(-c2cccc(F)c2)cn1 (single isomer, unassigned)
Activity (Rattus norvegicus [5]): Non-Toxic | Activity (Platelet [8]): Non-Toxic | inhibition at 5 min [13]: 5.5% | inhibition at 5 min [14]: 6.7% | inhibition in vivo at 30 mg/kg (Cavia porcellus [15]): 99.8% | inhibition in vivo at 30 mg/kg (Cavia porcellus [16]): 98.7% | Activity (Rattus norvegicus [17]): 224 g | Activity (Rattus norvegicus [21]): 226 g | inhibition at 5 min [22]: 4.5% | Activity (Platelet [25]): Non-Toxic
